Reference: the RNAGym collection of RNA variant scans (doi:10.1002/anie.201605470)

B1: Osa-1-4 twister ribozyme (parent)
chain: CCGCCUAACACUGCCAAUGCCGGUCCCAAGCCCGGAUAAAAGUGGAGGGGGCGG

Variants of: B1
Experiment: self-cleavage, relative activity (ratio to wild type); higher = more cleavage; co-transcriptional
Outline: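 The 48 positions downstream of the cleavage site in a 54-nucleotide Oryza sativa twister ribozyme template were synthesised at 97 % wild-type base and 1 % of each other base. The template was transcribed in vitro at 37 °C for 2 h, with self-cleavage allowed during transcription. Reads with or without upstream sequence after deep sequencing marked cleavage status, and relative activity is fraction cleaved normalised to wild type.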

Row | Variant | self-cleavage
1 | A29G G19A | 0.08
2 | A29G G19C | 0.06
3 | A29G G19U | 0.07
4 | A29G G22A | 0.11
5 | A29G G22C | 0.12
6 | A29G G22U | 0.06
7 | A29G G23A | 0.07
8 | A29G G23C | 0.04
9 | A29G G23U | 0.05
10 | A29G G30A | 0.05
11 | A29G G30C | 0.03
12 | A29G G30U | 0.04
13 | A29G G34A | 0.13
14 | A29G G34C | 0.06
15 | A29G G34U | 0.05
16 | A29G G35A | 0.24
17 | A29G G35C | 0.05
18 | A29G G35U | 0.16
19 | A29G G42A | 0.06
20 | A29G G42C | 0.06
21 | A29G G42U | 0.04
22 | A29G G44A | 0.07
23 | A29G G44C | 0.16
24 | A29G G44U | 0.08

Row | Variant | self-cleavage
25 | A29G G45A | 0.05
26 | A29G G45C | 0.03
27 | A29G G45U | 0.04
28 | A29G G47A | 0.05
29 | A29G G47C | 0.03
30 | A29G G47U | 0.03
31 | A29G G48A | 0.04
32 | A29G G48C | 0.04
33 | A29G G48U | 0.03
34 | A29G G49A | 0.05
35 | A29G G49C | 0.04
36 | A29G G49U | 0.04
37 | A29G G50A | 0.27
38 | A29G G50C | 0.08
39 | A29G G50U | 0.17
40 | A29G G51A | 0.1
41 | A29G G51C | 0.05
42 | A29G G51U | 0.06
43 | A29G G53A | 0.07
44 | A29G G53C | 0.06
45 | A29G G53U | 0.07
46 | A29G G54A | 0.15
47 | A29G G54C | 0.08
48 | A29G G54U | 0.37

Row | Variant | self-cleavage
49 | A29G U12A | 0.1
50 | A29G U12C | 0.08
51 | A29G U12G | 0.04
52 | A29G U18A | 0.23
53 | A29G U18C | 0.23
54 | A29G U18G | 0.34
55 | A29G U24A | 0.07
56 | A29G U24C | 0.08
57 | A29G U24G | 0.02
58 | A29G U37A | 0.32
59 | A29G U37C | 0.28
60 | A29G U37G | 0.44
61 | A29G U43A | 0.07
62 | A29G U43C | 0.08
63 | A29G U43G | 0.06
64 | A29U | 0.21
65 | A29U A7C | 0.02
66 | A29U A7G | 0.06
67 | A29U A7U | 0.05
68 | A29U A8C | 0.04
69 | A29U A8G | 0.11
70 | A29U A8U | 0.05
71 | A29U A36C | 0.03
72 | A29U A36G | 0.24

Row | Variant | self-cleavage
73 | A29U A36U | 0.17
74 | A29U A38C | 0.08
75 | A29U A38G | 0.09
76 | A29U A38U | 0.09
77 | A29U A39C | 0.05
78 | A29U A39G | 0.07
79 | A29U A39U | 0.07
80 | A29U A40C | 0.03
81 | A29U A40G | 0.08
82 | A29U A40U | 0.06
83 | A29U A41C | 0.13
84 | A29U A41G | 0.06
85 | A29U A41U | 0.2
86 | A29U A46C | 0.02
87 | A29U A46G | 0.04
88 | A29U A46U | 0.04
89 | A29U C9A | 0.03
90 | A29U C9G | 0.07
91 | A29U C9U | 0.05
92 | A29U C11A | 0.05
93 | A29U C11G | 0.04
94 | A29U C11U | 0.08
95 | A29U C14A | 0.03
96 | A29U C14G | 0.04

Row | Variant | self-cleavage
97 | A29U C14U | 0.05
98 | A29U C15A | 0.04
99 | A29U C15G | 0.09
100 | A29U C15U | 0.07
101 | A29U C20A | 0.12
102 | A29U C20G | 0.03
103 | A29U C20U | 0.21
104 | A29U C21A | 0.05
105 | A29U C21G | 0.04
106 | A29U C21U | 0.15
107 | A29U C25A | 0.03
108 | A29U C25G | 0.05
109 | A29U C25U | 0.1
110 | A29U C26A | 0.03
111 | A29U C26G | 0.05
112 | A29U C26U | 0.07
113 | A29U C27A | 0.03
114 | A29U C27G | 0.05
115 | A29U C27U | 0.08
116 | A29U C31A | 0.02
117 | A29U C31G | 0.03
118 | A29U C31U | 0.06
119 | A29U C32A | 0.04
120 | A29U C32G | 0.03

Row | Variant | self-cleavage
121 | A29U C32U | 0.03
122 | A29U C33A | 0.04
123 | A29U C33G | 0.04
124 | A29U C33U | 0.08
125 | A29U C52A | 0.08
126 | A29U C52G | 0.12
127 | A29U C52U | 0.19
128 | A29U G13A | 0.04
129 | A29U G13C | 0.01
130 | A29U G13U | 0.02
131 | A29U G19A | 0.05
132 | A29U G19C | 0.03
133 | A29U G19U | 0.05
134 | A29U G22A | 0.12
135 | A29U G22C | 0.04
136 | A29U G22U | 0.08
137 | A29U G23A | 0.08
138 | A29U G23C | 0.03
139 | A29U G23U | 0.03
140 | A29U G30A | 0.03
141 | A29U G30C | 0.02
142 | A29U G30U | 0.03
143 | A29U G34A | 0.07
144 | A29U G34C | 0.05

Row | Variant | self-cleavage
145 | A29U G34U | 0.05
146 | A29U G35A | 0.11
147 | A29U G35C | 0.04
148 | A29U G35U | 0.09
149 | A29U G42A | 0.06
150 | A29U G42C | 0.04
151 | A29U G42U | 0.03
152 | A29U G44A | 0.06
153 | A29U G44C | 0.12
154 | A29U G44U | 0.07
155 | A29U G45A | 0.03
156 | A29U G45C | 0.03
157 | A29U G45U | 0.03
158 | A29U G47A | 0.03
159 | A29U G47C | 0.03
160 | A29U G47U | 0.03
161 | A29U G48A | 0.03
162 | A29U G48C | 0.03
163 | A29U G48U | 0.03
164 | A29U G49A | 0.03
165 | A29U G49C | 0.04
166 | A29U G49U | 0.02
167 | A29U G50A | 0.13
